# Test results from paper PMC2745083 (Neuropharmacology, 2009).
# What was measured:
# [1] = Plasma protein binding assay; format: in vitro ADME; details: baboon
# How it was run: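 Formulated [11C]-labeled test compound was incubated 10 min at room temperature in baboon plasma pooled from at least 4 animals. Total activity was sampled, then plasma was ultrafiltered through a Centrifree device (10 min centrifugation) and the filtrate counted. %unbound = Aunbound × 100 / total activity.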
# LogD determination = format: physicochemical; details: octanol/phosphate buffer, pH 7.4
# How it was run: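 Formulated [11C]-labeled test compound was partitioned between octanol and phosphate buffer (pH 7.4), vortexed 2 min and centrifuged 2 min. Both layers were sampled. The octanol layer was serially transferred to fresh octanol/buffer and the procedure repeated, giving six sample sets. Radioactivity was measured in a well counter. logD = log(decay-corrected octanol activity × 10 / decay-corrected buffer activity).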
# [2] = Brain homogenate analysis for parent compound after i.p. injection; format: in vivo, Sprague Dawley rats; details: rat, ~65 min post injection
# How it was run: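 Male Sprague Dawley rats (7–8 weeks) under isoflurane/oxygen got the [11C]-labeled test compound i.p. via a butterfly catheter with a saline rinse (3.0 ± 0.4 mCi), followed by 60 min dynamic PET. Animals were decapitated and brains homogenized in water. The homogenate was precipitated with cold acetonitrile, vortexed and centrifuged (2000 rcf, 2 min). The supernatant was spiked with standard, γ-counted and run on HPLC; the co-eluting fraction was counted as a decay-corrected ratio to initial homogenate radioactivity.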
# [3] = not given; remark: listed apart in the source
# [4] = tested on: permeability glycoprotein (P-gp); details: ref Teksin et al., 2009; cited from earlier work
# [5] = baboon, i.v., acetyl-labeled SA, previous study; ref Hooker, 2008; cited from earlier work
# [6] = [acetyl-11C]-SA from published data; ref Hooker et al., 2008; cited from earlier work
# [7] = [acetyl-11C]-SA from published data; ref Hooker et al., 2008; cited from earlier work; remark: listed apart in the source
# [8] = in vivo, 10 mg/kg; cited from earlier work
# [9] = female, baboon (Papio anubis), in vivo, iv
SMILES,fraction unbound at 10 min [1],lower average maximum brain concentration relative to [11C]-SA [9],time of peak brain concentration [9] [s],time to clear to half of maximum brain concentration [9] [min],logD (LogD determination),proportion of parent compound remaining in brain homogenate [2] [%],"proportion of parent remaining in brain homogenate, fold higher than [11C]-SA [2] [fold]","plasma radioactivity that was parent compound [3, 9] [%]",efflux by permeability glycoprotein (P-gp) [4],residual radioactivity in brain at 60 min after injection [5] [% ID/cm^3],LogD (pH 7.4) [6],time to be metabolized to ~50% in plasma ([3]; baboon plasma after i.v. injection),Plasma Protein Binding (% unbound) [7],"maximum average concentration in the brain (baboon, bolus intravenous administration, whole brain ROI) [% ID/cm^3]","brain radioactivity at 60 min after injection (cleared to) (baboon, i.v., labeled at the methyl ester) [%]",antinociception after 30 minutes [8]
"COC(=O)[C@@H]1C[C@H](O)C(=O)[C@H]2[C@@]1(C)CC[C@H]1C(=O)O[C@H](c3ccoc3)C[C@]21C [SB, Salvinorin B]",0.473,approximately 20%,70,6.0,1.5,–,–,–,–,–,–,–,–,–,–,–
CCOCO[C@H]1C[C@@H](C(=O)OC)[C@]2(C)CC[C@H]3C(=O)O[C@H](c4ccoc4)C[C@]3(C)[C@H]2C1=O [EOM-SB],0.234,–,–,–,2.46 ± 0.01,14,~3,~50,–,–,–,–,–,–,–,–
"COC(=O)[C@@H]1C[C@H](OC(C)=O)C(=O)[C@H]2[C@@]1(C)CC[C@H]1C(=O)O[C@H](c3ccoc3)C[C@]21C [SA, Salvinorin A]",–,–,–,–,–,–,–,–,efflux,0.004,2.34 ± 0.09 (n = 4),under 5 min,16.1 % (n = 2),0.015,0.001,no detectable antinociception
